ChEMBL document CHEMBL1129629, “Orally active, nonpeptide vasopressin V2 receptor antagonists: a novel series of 1-[4-(benzoylamino)benzoyl]-2,3,4,5-tetrahydro-1H-benzazepines and related compounds” (J Med Chem, 1996)

What was measured:
[1] = molecular target: Vasopressin V2 receptor (Rattus norvegicus, UniProt Q00788); test: Displacement of [3H]-AVP from its AVP-V2 receptor binding site in rat kidney
In short: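 Radioligand competition with [3H]AVP on plasma membrane preparations, rat liver for V1a and rat kidney for V2. Assays run in duplicate. Reported intraassay variation is under 3% and interassay variation under 20%.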

[2] = molecular target: Vasopressin V1a receptor (Rattus norvegicus, UniProt P30560); test: Displacement of [3H]AVP from AVP-V1a receptor binding site in rat liver
In short: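 Radioligand competition with [3H]AVP on plasma membrane preparations, rat liver for V1a and rat kidney for V2. […] Assays run in duplicate. Reported intraassay variation is under 3% and interassay variation under 20%.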

[3] = tested on: Rattus norvegicus; test: Dose(mg/kg) required for a 3-fold increase in the 2-h urine volume over the control rats.; format: functional
In short: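 Hydrated conscious rats, compound given orally at three or four doses. Spontaneously voided urine collected every 2 h over 8 h. ED3 (mg/kg) read from the dose–response curve as the dose giving a 3-fold rise in 2-h urine volume over control rats. ">" means no 3-fold rise at the highest dose tested.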

[4] = tested on: Rattus norvegicus; test: UV values mean 2-h urine volume (mL) when the compound was administered orally at a dose of 10 mg/kg; format: functional; conditions: route oral
In short: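 Conscious rats dosed orally at 10 mg/kg, with urine voided spontaneously. The value is urine volume (mL) collected over the first 2 h, given as mean ± SEM of 4 rats and set against control rats (n = 4).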

Sequence of Vasopressin V2 receptor (Q00788 whole entry): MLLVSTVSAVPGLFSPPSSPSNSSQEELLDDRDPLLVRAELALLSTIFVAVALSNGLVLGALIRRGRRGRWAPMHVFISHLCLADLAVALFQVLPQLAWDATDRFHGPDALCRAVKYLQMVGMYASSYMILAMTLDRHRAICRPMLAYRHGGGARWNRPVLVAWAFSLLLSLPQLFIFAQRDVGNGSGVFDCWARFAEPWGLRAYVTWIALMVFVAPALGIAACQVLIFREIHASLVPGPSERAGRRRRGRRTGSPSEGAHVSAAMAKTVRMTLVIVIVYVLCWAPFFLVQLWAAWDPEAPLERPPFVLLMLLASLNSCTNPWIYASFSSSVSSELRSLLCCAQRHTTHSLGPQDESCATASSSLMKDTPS
Sequence of Vasopressin V1a receptor (P30560 whole entry): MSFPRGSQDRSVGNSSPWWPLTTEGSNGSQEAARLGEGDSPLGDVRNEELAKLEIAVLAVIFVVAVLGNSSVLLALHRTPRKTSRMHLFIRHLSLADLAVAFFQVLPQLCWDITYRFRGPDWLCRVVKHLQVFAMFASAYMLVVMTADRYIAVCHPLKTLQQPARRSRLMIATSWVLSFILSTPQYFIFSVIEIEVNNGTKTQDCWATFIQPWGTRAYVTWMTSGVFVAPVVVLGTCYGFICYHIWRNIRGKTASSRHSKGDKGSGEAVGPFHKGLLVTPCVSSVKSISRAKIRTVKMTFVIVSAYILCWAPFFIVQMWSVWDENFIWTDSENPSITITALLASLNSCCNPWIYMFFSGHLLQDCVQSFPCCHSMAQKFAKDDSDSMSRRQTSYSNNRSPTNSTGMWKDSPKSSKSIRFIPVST

Structure (SMILES)	IC50 [1] [nM]	IC50 [2] [nM]	ED3 [3] [mg/kg]	Activity [4] [mL]
Cc1ccc(C(=O)Nc2ccc(C(=O)N3CCCc4ccccc43)cc2)c(C)c1	210	3300	–	–
O=C(Nc1ccc(C(=O)N2CCCc3ccccc32)cc1)c1ccc(Cl)cc1	1900	5100	–	–
O=C(Nc1ccc(C(=O)N2CCCc3ccccc32)cc1)c1cccc(Cl)c1	–	6400	–	–
O=C(Nc1ccc(C(=O)N2CCCc3ccccc32)cc1)c1cc(Cl)cc(Cl)c1	82	9400	–	–
O=C(Nc1ccc(C(=O)N2CCCc3ccccc32)cc1)c1cccc([N+](=O)[O-])c1	760	16000	–	–
Cc1ccccc1C(=O)Nc1ccc(C(=O)N2CCOCc3ccccc32)cc1	300	630	–	–
O=C(Nc1ccc(C(=O)N2CCCc3ccccc32)cc1)c1ccccc1[N+](=O)[O-]	530	2700	–	–
Cc1ccc(C(=O)Nc2ccc(C(=O)N3CCCc4ccccc43)cc2)cc1	1400	10000	–	–
Cc1ccccc1C(=O)Nc1ccc(C(=O)N2CCN(C)c3ccccc32)cc1	400	5100	–	–
CCCN(C)C1CCCN(C(=O)c2ccc(NC(=O)c3ccccc3C)cc2)c2ccccc21 (configuration not stated)	22	1200	4.9	8.3
Cc1ccccc1C(=O)Nc1ccc(C(=O)N2CCCOc3ccccc32)cc1	110	1200	–	–
O=C(Nc1ccc(C(=O)N2CCCc3ccccc32)cc1)c1ccccc1Cl	420	1600	–	–
O=C(Nc1ccc(C(=O)N2CCCC(N3CCCCC3)c3ccccc32)cc1)c1ccccc1Cl (configuration not stated)	140	2800	–	–
CC(=O)NC1CCCN(C(=O)c2ccc(NC(=O)c3ccccc3C)cc2)c2ccccc21 (configuration not stated)	150	3200	>30	–
CC(C)C(=O)Nc1ccc(C(=O)N2CCCc3ccccc32)cc1	8100	2400	–	–
O=C(Cc1ccccc1)Nc1ccc(C(=O)N2CCCc3ccccc32)cc1	1000	3200	–	–
Cc1ccccc1C(=O)Nc1ccc(C(=O)N2CCCC(N(C)CC(N)=O)c3ccccc32)cc1 (configuration not stated)	–	–	6.4	6.2
Cc1cccc(C(=O)Nc2ccc(C(=O)N3CCCc4ccccc43)cc2)c1	680	3100	–	–
CN(C)C1CCCN(C(=O)c2ccc(NC(=O)c3ccc(Cl)cc3Cl)cc2)c2ccccc21 (configuration not stated)	13	1300	–	–
CCOC(=O)CN(C)C1CCCN(C(=O)c2ccc(NC(=O)c3ccccc3C)cc2)c2ccccc21 (configuration not stated)	29	980	>30	–

Structure (SMILES)	IC50 [1] [nM]	IC50 [2] [nM]	ED3 [3] [mg/kg]	Activity [4] [mL]
CN(C)C1CCCN(C(=O)c2ccc(NC(=O)c3ccccc3N)cc2)c2ccccc21 (configuration not stated)	190	1900	–	–
Cc1ccccc1C(=O)Nc1ccc(C(=O)N2CCCC(N(C)CC#N)c3ccccc32)cc1 (configuration not stated)	25	3200	>30	–
Cc1ccccc1C(=O)N(C)c1ccc(C(=O)N2CCCC(N(C)C)c3ccccc32)cc1 (configuration not stated)	1000	19000	–	–
Cc1ccccc1C(=O)Nc1ccc(C(=O)N2CCCC(N)c3ccccc32)cc1 (configuration not stated)	32	390	–	–
O=C(Nc1ccc(C(=O)N2CCCCc3ccccc32)cc1)c1ccccc1Cl	29	45	–	–
O=C(c1ccc(NS(=O)(=O)c2ccccc2)cc1)N1CCCCc2ccccc21	1600	2500	–	–
Cc1ccccc1C(=O)Nc1ccc(C(=O)N2CCCc3ccccc32)cc1	–	1400	–	–
COc1ccccc1C(=O)Nc1ccc(C(=O)N2CCCc3ccccc32)cc1	2100	1910	–	–
Cc1ccc(C(=O)Nc2ccc(C(=O)N3CCCC(N(C)C)c4ccccc43)cc2)cc1 (configuration not stated)	44	26000	–	–
O=C(Nc1ccc(C(=O)N2CCCc3ccccc32)cc1)c1cccnc1	7600	11000	–	–
CNC1CCCN(C(=O)c2ccc(NC(=O)c3ccccc3C)cc2)c2ccccc21 (configuration not stated)	24	720	4.6	8.3
COc1ccccc1C(=O)Nc1ccc(C(=O)N2CCCC(N(C)C)c3ccccc32)cc1 (configuration not stated)	77	1000	–	–
CCCC(=O)Nc1ccc(C(=O)N2CCCc3ccccc32)cc1	7100	4300	–	–
O=C(Nc1ccc(C(=O)N2CCCc3ccccc32)cc1)c1ccccc1	–	1600	–	–
Cc1cccc(C(=O)Nc2ccc(C(=O)N3CCCC(N(C)C)c4ccccc43)cc2)c1 (configuration not stated)	14	2400	>30	–
CNC(=O)NC1CCCN(C(=O)c2ccc(NC(=O)c3ccccc3C)cc2)c2ccccc21 (configuration not stated)	96	2800	–	–
O=C(CCc1ccccc1)Nc1ccc(C(=O)N2CCCc3ccccc32)cc1	6100	2300	–	–
O=C(Nc1ccc(C(=O)N2CCCc3ccccc32)cc1)c1ccc([N+](=O)[O-])cc1	6500	> 100000	–	–
O=C(Nc1ccc(C(=O)N2CCCc3ccccc32)cc1)c1ccsc1	1700	1700	–	–
O=C(Nc1cccc(C(=O)N2CCCc3ccccc32)c1)c1ccccc1	40000	> 100000	–	–

Structure (SMILES)	IC50 [1] [nM]	IC50 [2] [nM]	ED3 [3] [mg/kg]	Activity [4] [mL]
O=C(Nc1ccccc1)Nc1ccc(C(=O)N2CCCCc3ccccc32)cc1	180	760	–	–
CCOc1ccc(C(=O)Nc2ccc(C(=O)N3CCCc4ccccc43)cc2)cc1	> 100000	14000	–	–
CC(=O)Nc1ccccc1C(=O)Nc1ccc(C(=O)N2CCCC(N(C)C)c3ccccc32)cc1 (configuration not stated)	640	16000	–	–
O=C(Nc1ccc(C(=O)N2CCCc3ccccc32)cc1)c1ccco1	6400	4000	–	–
CCCCOc1ccc(C(=O)Nc2ccc(C(=O)N3CCCc4ccccc43)cc2)cc1	> 100000	> 100000	–	–
CCNC1CCCN(C(=O)c2ccc(NC(=O)c3ccccc3C)cc2)c2ccccc21 (configuration not stated)	29	1600	8	5.4
O=C(Nc1ccc(C(=O)N2CCCc3ccccc32)cc1)c1ccc(Cl)cc1Cl	250	> 100000	–	–
CC(=O)Nc1ccc(C(=O)N2CCCc3ccccc32)cc1	> 100000	74000	–	–
O=C(Nc1ccccc1C(=O)N1CCCc2ccccc21)c1ccccc1	22000	88000	–	–
Cc1ccccc1C(=O)Nc1ccc(C(=O)N2CCN(C)Cc3ccccc32)cc1	170	1800	–	–
Cc1ccccc1C(=O)Nc1ccc(C(=O)N2CCCC(N(C)C)c3ccccc32)cc1 (configuration not stated) [MOZAVAPTAN]	–	1400	3.8	12.3
Cc1ccccc1C(=O)Nc1ccc(C(=O)N2CCOc3ccccc32)cc1	4100	7700	–	–
CN(C)C1CCCN(C(=O)c2ccc(NC(=O)c3ccccc3)cc2)c2ccccc21 (configuration not stated)	27	3000	>30	–
CN(C)C1CCCN(C(=O)c2ccc(NC(=O)c3ccccc3[N+](=O)[O-])cc2)c2ccccc21 (configuration not stated)	71	2600	–	–
CN(C)C1CCCN(C(=O)c2ccc(NC(=O)c3cc(Cl)cc(Cl)c3)cc2)c2ccccc21 (configuration not stated)	20	2600	–	–
Cc1ccccc1C(=O)Nc1ccc(C(=O)N2CCCC(O)c3ccccc32)cc1 (configuration not stated)	29	140	–	3.6
COc1cccc(C(=O)Nc2ccc(C(=O)N3CCCc4ccccc43)cc2)c1	–	2800	–	–
COc1ccc(C(=O)Nc2ccc(C(=O)N3CCCc4ccccc43)cc2)cc1	1800	2200	–	–
Cc1ccc(C(=O)Nc2ccc(C(=O)N3CCCc4ccccc43)cc2)cc1C	1200	> 100000	–	–
